Screening results deposited in PubChem BioAssay by several laboratories.
procasp3 activ – activates human procaspase-3; P42574; 330,000 tested, 0.11% active; activation, % at 8.5 µM; recombinant procaspase-3 D3A, Ac-DEVD-pNA absorbance 405 nm;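 active = activation above the mean of all tested compounds plus 3 SD, cut at about 21% in these data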
Target sequence (P42574 whole entry D9A/D28A/D175A): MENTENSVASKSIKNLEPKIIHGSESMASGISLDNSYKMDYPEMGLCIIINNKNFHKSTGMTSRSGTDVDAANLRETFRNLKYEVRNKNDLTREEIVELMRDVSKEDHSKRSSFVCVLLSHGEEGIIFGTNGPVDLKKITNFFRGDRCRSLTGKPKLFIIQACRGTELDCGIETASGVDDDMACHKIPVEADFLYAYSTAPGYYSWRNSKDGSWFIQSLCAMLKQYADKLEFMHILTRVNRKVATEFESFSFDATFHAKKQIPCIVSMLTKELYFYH
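Test system: Procaspase-3 D3A mutant; medium: Zinc-free HEPES/NaCl buffer with 0.01% Triton X-100 at pH 7.4; reagent: DEVD-pNA substrate; doses: one concentration, 8.5 µM nominal, 0.8% DMSO; times: 1 h preincubation plus 2 h reaction at 25 °C; signal: Epi-absorbance at 405 nm of released p-nitroaniline, 0 and 120 min; replicates: singlicate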
AHR activator – activators of human aryl hydrocarbon receptor | P35869 | AHR-responsive luciferase reporter cells, luminescence | activation, % at 5 µM | 320,000 tested, 2.5% active | AID 2796; in the data active = activation above about 47%
proCasp7 act – counter-screen: procaspase-7 (human) activation; P55210; recombinant procaspase-7, Ac-DEVD-pNA absorbance 405 nm; D23A/D198A/D206A triple mutant, cannot self-cleave; scale: DMSO 0, 5 µM enzyme 100; activation, % at 8.5 µM; 330,000 tested, 0.093% active;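 active = percent activation above the screen-wide mean plus 3 SD, cut at about 25% in these data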
Target sequence (P55210 whole entry D23A/D198A/D206A): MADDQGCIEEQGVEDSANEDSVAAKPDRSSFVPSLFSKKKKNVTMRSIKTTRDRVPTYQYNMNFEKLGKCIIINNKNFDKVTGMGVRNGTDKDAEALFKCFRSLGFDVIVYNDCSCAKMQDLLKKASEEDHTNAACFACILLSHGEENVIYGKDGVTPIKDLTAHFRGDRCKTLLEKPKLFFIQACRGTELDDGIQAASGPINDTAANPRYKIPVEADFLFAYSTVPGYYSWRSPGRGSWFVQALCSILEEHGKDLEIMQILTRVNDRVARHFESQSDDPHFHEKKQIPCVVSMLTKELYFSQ
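Material: Procaspase-7 triple mutant (PC-7 D3A) | Quantity: 2 µM procaspase-7 mutant as dispensed | Reagent: DEVD-pNA substrate | Times: 1 h preincubation, 2 h reaction | Technique: 405 nm absorbance of p-nitroaniline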
PolyA inh – inhibitors of polyadenylation in S. cerevisiae | S. cerevisiae SKY197-pL101 polyadenylation reporter, beta-gal luminescence; efflux-impaired pdr1/pdr3 knockout yeast; score 100 = 6 SD above DMSO | activity score, % at 12 µM | 300,000 tested, 0.02% active;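 active = lowest replicate activity score at least 50, where 100 means six control SD above control mean; inconclusive = lowest score under 50 but half or more replicates reach 50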;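 also: yeast exposed to compound for 9 h at 30 °C; higher score means more reporter readthrough which indicates perturbed polyadenylation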
Each line names hits and unclear results; the compound was inactive in the other large screens. A selection: hits, their analogues and other compounds. The true share with any hit is near 2.6%.

Nc1nonc1C(=Nc1ccc(Br)cc1)NO	AHR activator 66
Cc1nn(-c2ccccc2)c2c1C(c1cccs1)C(C#N)=C(N)O2 (stereo not drawn)	AHR activator 55.5
COc1cccc(-c2ccc(SCC(=O)NC3CCCCC3)nn2)c1	none
CCN(CC(=O)Nc1c(F)cccc1F)C(=O)C1=COCCO1	none
O=C(/C=C/c1c(F)cccc1Cl)Nc1cccnc1	AHR activator 49.9
O=C1N=C(N2CCOCC2)S/C1=C\c1ccc(-c2ccccc2Cl)o1	AHR activator 50
COc1cc(N=Nc2cccc(S(N)(=O)=O)c2)c2ccccc2c1N	AHR activator 56.8
COc1ccc2c(c1)[nH]c1c(=O)n(Cc3ccccn3)cnc12	none
CC(=O)NCc1ccc(-c2nc3ccccc3s2)cc1	none
CC(C)CNC(=S)N(Cc1ccco1)Cc1cc2cc3c(cc2[nH]c1=O)OCCO3	AHR activator 53.6
Cc1cc(C)c(S(=O)(=O)Nc2cc(C)on2)c(C)c1	none
Cc1ccc2sc(NNC(=O)c3cc(=O)c4ccccc4o3)nc2c1C	AHR activator 76.0
O=C(NCCCO)/C(=C/c1ccc(-c2cccc([N+](=O)[O-])c2)o1)NC(=O)c1ccccc1	none
O=c1c2cc(Cl)ccc2nc(-c2ccc([N+](=O)[O-])cc2)n1O	none
Cc1nc2c(c(C)c1C#N)C(=O)c1ccccc1-2	AHR activator 72.0
Cc1ccccc1NCC(=O)N/N=C/c1c[nH]c2ccccc12	AHR activator 62
CC(=O)N1CCN(c2ccccc2NC(=O)c2ccc(C#N)cc2F)CC1	AHR activator 71.4
O=C(/C=C/c1c(Cl)nc2ccccn12)N1CCN(c2ccccc2F)CC1	none
Nc1c(C(=O)c2ccccc2)oc2ccc([N+](=O)[O-])cc12	none
Clc1ccc(-c2nnc(-c3ccccc3Cl)o2)cc1	AHR activator 48.6
Fc1ccc(/C=C\c2nccc3c2[nH]c2ccccc23)cc1	none
Cc1nc2ccccc2c(=O)n1NC(=O)c1ccco1	none (no result: PolyA inh)
Cc1ccc(NC(=S)NNC(=S)NC2CCCCC2)cc1	AHR activator 50
CC(C)c1ccc(/C=C2\SC(=O)N(CC(=O)NC3CCS(=O)(=O)C3)C2=O)cc1 (stereo not drawn)	none
NS(=O)(=O)c1ccc(N2N=C(c3ccc(Br)cc3)CC2c2ccc(F)cc2)cc1 (stereo not drawn)	none
Nc1ccc2c(c1)OCCOCCOCCOCCOCCO2	none
CCn1nc(NC(=O)c2ccccn2)c2cc3cc(C)ccc3nc21	AHR activator 71.4
O=C1C=C(c2ccccc2)CC(/C=C/c2ccccc2)C1 (stereo not drawn)	AHR activator 75.2
CCCn1c(=N)c(C#N)cc2c(=O)n3ccccc3nc21	AHR activator 85
Cc1ccc2nc(SCC(=O)Nc3ccc(F)cc3F)[nH]c2c1	AHR activator 71.2
O=C1Nc2ccc(Br)cc2C1Cc1ccccc1F (stereo not drawn)	AHR activator 57.3
Cc1ccc(S(=O)(=O)N2CCN(C(=O)Cn3c(=O)oc4ccccc43)CC2)c(C)c1	none (no result: PolyA inh)
CCOc1ncccc1C(=O)OCC(=O)NCCCc1ccccc1	none (no result: PolyA inh)
COc1cccc(CNC(=O)CCCC(=O)NC(C)CCc2ccccc2)c1 (stereo not drawn)	none
O=[N+]([O-])c1ccc(O)c(Nc2ncnc3ccccc23)c1	none
O=C(c1c(F)cccc1F)N(C1CCCCC1)C1CCCCC1	none
CCOC(=O)C1CCN(C(=O)COC(=O)Cc2ccc(Cl)cc2)CC1	none
Cc1cnc(C(=O)OCC(=O)Nc2cccc(S(=O)(=O)N3CCOCC3)c2)cn1	none (no result: PolyA inh)
O=C(NNc1nc2ccccc2s1)Nc1ccccc1	AHR activator 58.6
CCOC(=O)[C@@H]1[C@H]2COc3ccc(Br)cc3[C@@H]2N2C(=O)N(c3cccc(Cl)c3)C(=O)[C@@]12C	none (no result: PolyA inh)
CCOC(=O)Cn1c2ccccc2c2nc3ccccc3nc21	none
O=C(Nc1nnc(Cc2ccc([N+](=O)[O-])cc2)s1)c1ccc2c(c1)OCO2	AHR activator 55
CC(NC(=O)/C(C#N)=C/c1ccc(N2CCOCC2)cc1)c1ccccc1 (stereo not drawn)	AHR activator 47
CCn1c(NC(=O)C2CCCCC2)nc2ccccc21	none
COc1ccccc1Nc1nc(NCCCN(C)C)nc(N)c1[N+](=O)[O-]	AHR activator 61.6
O=C(Nc1ccc2c(c1)OCO2)c1noc2c1CCCCC2	none
Cc1c(/C=N/NC(=O)C(NC(=O)c2ccc3c(c2)OCO3)C(C)C)c2ccccc2n1C (stereo not drawn)	AHR activator 51
C=CCNC(=O)CN1N=C(c2ccc(C)cc2)CCC1=O	none
CCOC(=O)C1CCCN(C(=O)c2ccc3c(c2)N(Cc2ccccc2)C(=O)c2ccccc2S3=O)C1 (stereo not drawn)	none
Cc1cccc(CC(=O)Nc2sc(C(C)C)cc2C(=O)N2CCOCC2)c1	none
O=C(Nc1cccc2nsnc12)c1ccc(-c2ccc(Br)cc2)o1	AHR activator 49
CC(=O)Nc1ccc(NC(=O)CSc2ccc(C(F)(F)F)cc2[N+](=O)[O-])cc1	none
COc1ccc(-c2csc(NCc3ccco3)n2)cc1C	none
Oc1ccc(Br)cc1-c1cc(-c2ccc(Cl)cc2)n[nH]1	AHR activator 49
O=C(c1ccc(F)cc1)C1CCN(C(=O)c2ccccc2F)CC1	none
Cc1sc2ncnc(NCc3cccnc3)c2c1C	AHR activator 61
Cc1cc2c(NC(=O)Nc3ccc(C(F)(F)F)cc3)cccc2nn1	AHR activator 54.7
O=C(c1ccco1)[C@@H]1[C@@H]2C(=O)N(c3ccccc3)C(=O)[C@@H]2C2c3ccccc3C=CN21 (stereo partly drawn)	none
Clc1ccc(-c2nnc(-c3ccccc3)c(-c3c[nH]c4ccccc34)n2)cc1	AHR activator 51
COc1ccc(-c2cc(N)n(S(=O)(=O)Cc3ccccc3)n2)c(OC)c1	AHR activator 62.3
CC(=O)N1c2ccc(S(=O)(=O)N3CCCC3C(=O)NCc3ccccc3Cl)cc2CC1C (stereo not drawn)	PolyA inh inconclusive
COc1cc(NC(=O)COc2ccc(-n3cnnn3)cc2)cc(OC)c1OC	none (no result: PolyA inh)
CCn1nc(C)c(CNC(=O)Nc2ccc3c(c2)OCO3)c1C	AHR activator 68
O=C(Nc1ccc(F)c(F)c1)C1CCN(S(=O)(=O)c2cccc3nonc23)CC1	none
Brc1ccc(C2=CC(c3cccs3)n3ncnc3N2)cc1 (stereo not drawn)	AHR activator 84.5
COc1cc(C2NC(=O)CCC2[N+](=O)[O-])c(OC)cc1Br (stereo not drawn)	none
COc1ccc(-c2[nH]c(-c3ccc(SC)cc3)nc2SCC(=O)Nc2nccs2)cc1	AHR activator 52.4
COc1ccc(OC)c(N=Cc2c(O)c3ccccc3oc2=O)c1	none
Cc1cccc(NCC(=O)N/N=C\c2c[nH]c3ccccc23)c1	AHR activator 78
Cc1ccc(CC(=O)O/N=C(\N)c2ccncc2)cc1	none
COc1ccc(-n2c3c(c(=O)[nH]c2=O)C(NC(C)=O)(C(F)(F)F)C(=O)N3)cc1 (stereo not drawn)	none
Cc1cc(C)c2nc(SCC(=O)NNC(=O)c3ccco3)c(C)cc2c1	none (no result: PolyA inh)
COc1cccc(NC(=O)/C=C/c2ccccc2[N+](=O)[O-])c1	none
